Measured values reported in ChEMBL document CHEMBL3769305, “Glucose-functionalized amino-OPEs as biocompatible photosensitizers in PDT” (Eur J Med Chem, 2016).
Calls of active or inactive are those of the source. No cut-off for these calls is given here.

What was measured:
[1] = Dark toxicity against human HaCaT cells assessed as cell survival at 5 uM incubated for 6 hrs measured after 24 hrs by MTT assay; assay type: cell-based; settings: read-out: Survival
Procedure, shortened: (§1)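 Cells (HaCaT and HeLa in DMEM, HEp-2 in RPMI, each with 10% FBS, at 37 °C and 5% CO2) were treated at 60–70% confluence. The compound was added from a 10^-3 M DMSO stock in medium with 1% FBS (final DMSO <0.5%) at 3·10^-6 to 2.5·10^-5 M and kept in the dark (6 h per table footnote, 18 h per methods). After 24 h, MTT at 50 µg/mL for 4 h, read at 542 nm as % of control OD.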

HaCaT [2] = assay: Drug uptake in human HaCaT cells at 1 uM after 6 hrs by fluorescence microscopy; assay type: ADME, cell-based
Procedure, shortened: (§2)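 Cells on glass coverslips at 60–70% confluence were exposed to 1×10^-6 M compound in medium with 1% FBS (DMSO <0.5%) for 6 h at 37 °C. After two PBS washes they were imaged live under UV excitation (365 nm), with blue excitation (460–490 nm) also used. Untreated cells served as autofluorescence controls.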

HeLa [3] = assay: Drug uptake in human HeLa cells at 1 uM after 6 hrs by fluorescence microscopy; assay type: ADME, cell-based; procedure, shortened: as §2
[4] = Drug uptake in endoplasmic reticulum of human HeLa cells at 1 uM after 6 hrs by ER-tracker dye-based fluorescence microscopy; assay type: ADME, cell-based
Procedure, shortened: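 Cells grown on glass coverslips were incubated with 1×10^-6 M photosensitizer for 6 h at 37 °C, washed twice in PBS and imaged live by fluorescence microscopy. Organelle probes (ER-Tracker, ex 374/em 430 nm; NBD-Golgi, ex 466/em 536 nm) were applied for 30 min at the supplier's concentrations, and their patterns were compared with the compound signal.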

[5] = Dark toxicity against human HaCaT cells assessed as cell survival at 3 uM incubated for 6 hrs measured after 24 hrs by MTT assay; assay type: cell-based; settings: read-out: Survival; procedure, shortened: as §1
[6] = Dark toxicity against human HeLa cells assessed as cell survival at 5 uM incubated for 6 hrs measured after 24 hrs by MTT assay; assay type: cell-based; settings: read-out: Survival; procedure, shortened: as §1
[7] = Dark toxicity against human Hep2 cells assessed as cell survival at 3 uM incubated for 6 hrs measured after 24 hrs by MTT assay; assay type: cell-based, HEp-2; settings: read-out: Survival; procedure, shortened: as §1
HeLa [8] = assay: Phototoxicity against human HeLa cells incubated for 6 hrs followed by UV irradiation at 0.25 J/cm'2 measured after 24 hrs by MTT assay; assay type: functional
Procedure, shortened: (§3)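 Cultures at 60–70% confluence were loaded with the photosensitizer for 6 h in medium with 1% FBS and <0.5% DMSO. Medium was then replaced and cells were irradiated with UVA (300–400 nm, 15.9 W/m² at 10 cm), then washed and kept in complete medium for 24 h. Survival was read by MTT (50 µg/mL, 4 h, 542 nm) as % of untreated control OD.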

[9] = Phototoxicity against human HaCaT cells incubated for 6 hrs followed by UV irradiation at 0.25 J/cm'2 measured after 24 hrs by MTT assay; assay type: cell-based; settings: read-out: LD50; procedure, shortened: as §3
HaCaT [10] = assay: Phototoxicity against human HaCaT cells assessed as cell lethality at 3 to 250 uM incubated for 6 hrs followed by UV irradiation at 2 J/cm'2 measured after 24 hrs by MTT assay; assay type: cell-based; procedure, shortened: as §3
HeLa [11] = assay: Phototoxicity against human HeLa cells assessed as cell lethality at 3 to 250 uM incubated for 6 hrs followed by UV irradiation at 2 J/cm'2 measured after 24 hrs by MTT assay; assay type: functional; procedure, shortened: as §3
HeLa [12] = assay: Induction of cell morphological changes in human HeLa cells assessed as cytoplasmic retraction at 3 to 5 uM after 24 hrs by Hoechst 33258 staining-based phase contrast microscopy in presence of UVA light; assay type: functional
HeLa [13] = assay: Induction of cell morphological changes in human HeLa cells assessed as cytoplasmic vacuolization at 3 to 5 uM after 24 hrs by Hoechst 33258 staining-based phase contrast microscopy in presence of UVA light; assay type: functional
HeLa [14] = assay: Induction of apoptotic morphological changes in human HeLa cells at LD50 after 24 hrs by Hoechst 33258 staining-based fluorescence microscopy in presence of UVA light; assay type: functional, cell-based
HaCaT [15] = assay: Induction of apoptosis in human HaCaT cells at LD50 after 24 hrs by acridine orange/ethidium bromide staining-based assay in presence of 0.25 to 0.5 J/cm'2 UVA light; assay type: cell-based
HeLa [16] = assay: Induction of apoptosis in human HeLa cells at LD50 after 24 hrs by acridine orange/ethidium bromide staining-based assay in presence of 0.25 to 0.5 J/cm'2 UVA light; assay type: functional, cell-based
HEp-2 [17] = assay: Induction of necrosis in human Hep2 cells at LD50 after 24 hrs by acridine orange/ethidium bromide staining-based assay in presence of 0.25 to 0.5 J/cm'2 UVA light; assay type: functional, cell-based
Procedure, shortened: (§4)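 Cells (HaCaT, HeLa in DMEM; HEp-2 in RPMI; 10% FBS) at 60–70% confluence were incubated 6 h with 3·10^-6 M photosensitizer (DMSO stock diluted in medium with 1% FBS, final DMSO <0.5%). Medium was replaced and cells were given 0.25 J/cm² UVA (300–400 nm). 24 h later, cells were stained live with 50 µg/ml AO plus 50 µg/ml EtBr in PBS. Within 15 min, 200 cells per condition were scored as living, rounded, apoptotic or necrotic.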

HEp-2 [18] = assay: Phototoxicity against human Hep2 cells assessed as appearance of rounded cells at LD50 after 24 hrs by acridine orange/ethidium bromide staining-based assay in presence of 0.25 to 0.5 J/cm'2 UVA light; assay type: functional, cell-based; procedure, shortened: as §4
[19] = Induction of microtubule disruption in human Hep2 cells assessed as abnormality in chromosome distribution at LD50 after 24 hrs by immunofluorescence assay in presence of UVA light; assay type: cell-based; settings: HEp-2
HeLa [20] = assay: Induction of microtubule disruption in human HeLa cells assessed as increase in mitotic index at LD50 after 24 hrs by immunofluorescence assay in presence of UVA light; assay type: cell-based
HEp-2 [21] = assay: Induction of microtubule disruption in human Hep2 cells assessed as increase in altered metaphase at LD50 after 24 hrs by immunofluorescence assay in presence of UVA light; assay type: cell-based
[22] = Induction of microtubule disruption in human HaCaT cells assessed as appearance of apoptotic morphology at LD50 after 24 hrs by immunofluorescence assay in presence of UVA light; assay type: cell-based
HEp-2 [23] = assay: Induction of cell morphological changes in human Hep2 cells assessed as appearance of rounded cells at 3 to 5 uM after 24 hrs by Hoechst 33258 staining-based phase contrast microscopy in presence of UVA light; assay type: functional
HeLa [24] = assay: Induction of cell morphological changes in human HeLa cells assessed as cell detachment from substrate at 3 to 5 uM after 24 hrs by Hoechst 33258 staining-based phase contrast microscopy in presence of UVA light; assay type: functional
HEp-2 [25] = assay: Induction of cell morphological changes in human Hep2 cells assessed as deep deformation of cell membrane at LD90 after 24 hrs by Hoechst 33258 staining-based phase contrast microscopy in presence of 1 to 2 J/Cm'2 UVA light; assay type: functional
HaCaT [26] = assay: Induction of cell morphological changes in human HaCaT cells assessed as deep deformation of cell membrane at LD90 after 24 hrs by Hoechst 33258 staining-based phase contrast microscopy in presence of 1 to 2 J/Cm'2 UVA light

SMILES | viability at 6 h, 5 µM [1] [%] | Drug uptake (HaCaT [2]) | Drug uptake (HeLa [3]) | Drug uptake [4] | viability at 6 h, 3 µM [5] [%] | viability at 6 h, 5 µM [6] [%] | viability at 6 h, 3 µM [7] [%] | LD50 (HeLa [8]) [×10⁻⁶ M] | CC50 at 24 h [9] [µM] | mortality (HaCaT [10]) [%] | mortality (HeLa [11]) [%] | Activity (HeLa [12]) | Activity (HeLa [13]) | Activity (HeLa [14]) | Activity (HaCaT [15]) | Activity (HeLa [16]) | Activity (HEp-2 [17]) | Activity (HEp-2 [18]) | Activity [19] | Activity (HeLa [20]) | other results
COc1cc(C#Cc2ccc(C#Cc3cc(OC)c(C#CCO[C@@H]4O[C@H](CO)[C@@H](O)[C@H](O)[C@H]4O)cc3OC)c(N(C)C)c2)c(OC)cc1C#CCO[C@@H]1O[C@H](CO)[C@@H](O)[C@H](O)[C@H]1O | 91.4 | Active | Active | Active | 92.4 | 95.4 | 97.2 | 3 | 3 | > 50 | >50 | Active | Active | Active | Toxic | Active | Active | Active | Active | Active | Activity (HEp-2 [21]): Active; Activity [22]: Toxic; Activity (HEp-2 [23]): Active; Activity (HeLa [24]): Active; Activity (HEp-2 [25]): Active; Activity (HaCaT [26]): Toxic
COc1cc(C#Cc2ccc(C#CCO[C@@H]3O[C@H](CO)[C@@H](O)[C@H](O)[C@H]3O)cc2N(C)C)c(OC)cc1C#Cc1ccc(C#CCO[C@@H]2O[C@H](CO)[C@@H](O)[C@H](O)[C@H]2O)cc1N(C)C | 90.9 | Active | Active | Active | 91.5 | 93.5 | 97.7 | 3 | 3 | > 50 | >50 | Active | Active | Active | Toxic | Active | Active | Active | Active | Active | Activity (HEp-2 [21]): Active; Activity [22]: Toxic; Activity (HEp-2 [23]): Active; Activity (HeLa [24]): Active; Activity (HEp-2 [25]): Active; Activity (HaCaT [26]): Toxic
